# Structures can show the parent of a compound that is named as a salt. Where two headings read alike, the source gives them in different places.
# What was measured:
# [1] = target: T1, recombinant T. b. brucei CTPS (Trypanosoma brucei brucei, UniProt Q4GZ95); experiment: CTPS enzyme assay; assay type: biochemical
# T1 sequence (Q4GZ95 1-589): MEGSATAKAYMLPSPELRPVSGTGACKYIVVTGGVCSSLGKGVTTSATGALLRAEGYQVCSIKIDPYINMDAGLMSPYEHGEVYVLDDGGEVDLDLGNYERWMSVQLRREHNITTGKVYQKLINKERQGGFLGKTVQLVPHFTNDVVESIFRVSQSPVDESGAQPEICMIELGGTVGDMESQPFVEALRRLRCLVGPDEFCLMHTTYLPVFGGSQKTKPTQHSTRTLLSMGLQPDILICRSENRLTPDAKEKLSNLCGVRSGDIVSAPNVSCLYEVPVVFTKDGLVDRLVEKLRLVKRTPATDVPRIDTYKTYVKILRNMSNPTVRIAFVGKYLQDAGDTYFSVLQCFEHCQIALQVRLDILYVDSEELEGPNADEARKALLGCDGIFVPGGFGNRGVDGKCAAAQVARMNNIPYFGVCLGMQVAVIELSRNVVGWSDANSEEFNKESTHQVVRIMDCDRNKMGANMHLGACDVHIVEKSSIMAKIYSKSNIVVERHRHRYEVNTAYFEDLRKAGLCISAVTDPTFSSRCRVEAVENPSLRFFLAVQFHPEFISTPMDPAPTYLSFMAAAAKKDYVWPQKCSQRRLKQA
# How it was run: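 Recombinant T. b. brucei CTPS measured by coupled spectrophotometric assay with pyruvate kinase/lactate dehydrogenase. Enzyme pre-incubated with varied test-compound concentrations at room temperature, then added to reaction mix; A341 decrease monitored; IC50.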
# [2] = test system: HeLa cells; experiment: In vitro toxicity assay for HeLa mammalian cells; assay type: cell-based, human; details: read-out: HeLa EC50
# How it was run: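 Alamar Blue assay on HeLa cells grown in DMEM with 10% FCS and 2 mM L-glutamine. Cells plated at 3 × 10^5 cells mL−1 and exposed to serially diluted test compound for 16 h before Alamar Blue addition. Fluorescence read at ex 544/em 590 nm; EC50 derived from the dose-response.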
# [3] = test system: bloodstream form T. b. brucei (strain 427); experiment: In vitro toxicity assay for T. b. brucei; assay type: cell-based; details: for EC50: read-out: T. b. brucei EC50, strain 427, 48 h + 24 h Alamar Blue
# [4] = target: T1, recombinant T. b. brucei CTPS; details: 3-Br versus 3-Cl (Acivicin); cited from earlier work
# [5] = test system: bloodstream form T. b. brucei (strain 427); details: 3-Br versus 3-Cl (Acivicin); cited from earlier work
# [6] = test system: HeLa cells; details: 3-Br versus 3-Cl (Acivicin); cited from earlier work
# [7] = 16 hours incubation before Alamar Blue
SMILES,IC50 [1],"EC50 ([2]; Homo sapiens, HeLa, 16 h)",S.I. selectivity index (EC50 HeLa/EC50 T. b. brucei) [3],further results
COC(=O)[C@@H](N)[C@@H]1CC(Br)=NO1 [1-COOMe],,,,"EC50 [3]: 2.1 ± 0.5 µM; EC50 [2, 7]: 12.5 ± 1.6 µM"
"N[C@H](C(=O)O)[C@@H]1CC(Cl)=NO1 [Acivicin, reference compound]",,16.3 µM,36,
COC(=O)[C@@H](N)[C@@H]1CC(Cl)=NO1 [Acivicin-COOMe],,,,"EC50 [3]: 22.4 ± 1.3 µM; EC50 [2, 7]: 41.9 ± 3.1 µM"
"N[C@H](C(=O)O)[C@@H]1CC(Br)=NO1 [Compound 1, Br-Acivicin]",,,,"times more potent than Acivicin as a CTPS inhibitor ([1]; relative to Acivicin): 3; EC50 [3]: 0.038 ± 0.013 µM; times more efficacious than Acivicin as an anti-trypanosomal agent ([3]; relative to Acivicin): 12; EC50 [2, 7]: 15.1 ± 1.2 µM; increase of the inhibitory potency against CTPS [4]: three fold; increase in the in vitro anti-trypanosomal activity [5]: twelve-fold; toxicity against mammalian cells [6]: unaffected"
"COC1=NO[C@H]([C@H](N)C(=O)O)C1 [Compound 2, (S)-2-amino-2-((S)-3-methoxy-4,5-dihydroisoxazol-5-yl)acetic acid]",> 500 µM,> 500 µM,>5,
"CN(C)C1=NO[C@H]([C@H](N)C(=O)O)C1 [Compound 3, (S)-2-amino-2-((S)-3-(dimethylamino)-4,5-dihydroisoxazol-5-yl)acetic acid]",> 500 µM,> 500 µM,>5,"inhibitory activity against CTPS, in words [1]: complete loss of the inhibitory potency"
"O=C(O)CC1CC(Br)=NO1 (centres unmarked) [Compound 4, 2-(3-bromo-4,5-dihydroisoxazol-5-yl)acetic acid]",> 500 µM,> 500 µM,>5,"inhibitory activity against CTPS, in words [1]: inactive"
CC(C)(C)OC(=O)N[C@H](C(=O)O)[C@@H]1CC(Br)=NO1 [Compound 5],,,,"CTPS inhibitory potency relative to Br-Acivicin ([1]; relative to Br-Acivicin): twice more potent; EC50 [3]: 3.4 ± 0.4 µM; EC50 [2, 7]: 4.6 ± 0.5 µM"
"O=C(N[C@H](C(=O)O)[C@@H]1CC(Br)=NO1)OCc1ccccc1 [Compound 6, (S)-(benzyloxycarbonylamino)-2-((S)-3-bromo-4,5-dihydro-isoxazol-5-yl)acetic acid]",1.74 ± 0.4 µM,410 ± 39 µM,,times weaker than Acivicin as a CTPS inhibitor ([1]; relative to Acivicin): 5; times weaker than Br-Acivicin as a CTPS inhibitor ([1]; relative to Br-Acivicin): 17

# More lines, main results first:
IC50 [1],SMILES,"EC50 ([2]; Homo sapiens, HeLa, 16 h)",S.I. selectivity index (EC50 HeLa/EC50 T. b. brucei) [3],further results
> 500 µM,"N[C@H](C(=O)O)[C@H]1CC(Cl)=NN1Cc1ccccc1 (relative stereo) [Compound 7a, (S*)-2-amino-2-((R*)-1-benzyl-3-chloro-4,5-dihydro-1H-pyrazol-5-yl)acetic acid hydrochloride]",> 500 µM,,
> 500 µM,"N[C@H](C(=O)O)[C@@H]1CC(Cl)=NN1Cc1ccccc1 (relative stereo) [Compound 7b, (S*)-2-amino-2-((S*)-1-benzyl-3-chloro-4,5-dihydro-1H-pyrazol-5-yl)acetic acid hydrochloride]",> 500 µM,,
0.1 ± 0.004 µM,"CCN1N=C(Cl)C[C@@H]1[C@H](N)C(=O)O.Cl (relative stereo) [Compound 8a, (S*)-2-amino-2-((R*)-3-chloro-1-ethyl-4,5-dihydro-1H-pyrazol-5-yl)acetic acid hydrochloride]",> 500 µM,>5,"inhibitory activity against CTPS, in words [1]: sub-micromolar inhibition; times more potent than Acivicin as a CTPS inhibitor ([1]; relative to Acivicin): about three times more potent; increase of trypanocidal activity upon conversion into the methyl ester (times) ([3]; methyl ester versus free amino acid): about 9"
> 500 µM,"CCN1N=C(Cl)C[C@H]1[C@H](N)C(=O)O (relative stereo) [Compound 8b, (S*)-2-amino-2-((S*)-3-chloro-1-ethyl-4,5-dihydro-1H-pyrazol-5-yl)acetic acid hydrochloride]",> 500 µM,,
0.125 ± 0.002 µM,"Cl.NCCN1N=C(Cl)CC1C(N)C(=O)O (centres unmarked) [9a,b, 2-amino-2-(1-(2-aminoethyl)-3-chloro-4,5-dihydro-1H-pyrazol-5-yl)acetic acid monohydrochloride]",> 500 µM,,"inhibitory activity against CTPS, in words [1]: sub-micromolar inhibition; times more potent than Acivicin as a CTPS inhibitor ([1]; relative to Acivicin): about three times more potent"

# — article PMC3744939 (ChemMedChem, 2012)
